{"source": "paper PMC2764440", "about": "(Nucleic Acids Research, 2009)", "key": {"CD4+ T-cells": {"tested_on": "CD4+ T-cells", "assay": "T-cell proliferation assay", "assay_type": "cell-based, mouse", "conditions": "1-MT 0.75 mM", "method_in_brief": "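CD4+ responder T cells from C3H mouse spleens (10^5/well, anti-CD3/CD28 bead-stimulated) were co-cultured 3 days with 5 × 10^4 mitomycin C-treated (40 µg/ml, 30 min) MCEC. The MCEC were untransfected or transfected with test peptide carrying IDO or GFP plasmid, with or without 0.75 mM final 1-methyl-dl-tryptophan. [3H]thymidine (1 µCi/well) was added and incorporation was counted 16 h later.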"}, "MCEC [1]": {"tested_on": "MCEC", "assay": "Inhibitor studies: uptake of F complexes", "assay_type": "cell-based", "conditions": "Mus musculus, read-out: reduction (inhibition) of uptake of F complexes", "method_in_brief": "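Mouse corneal endothelial cells (MCEC; DMEM, 10% FBS, full serum) were seeded at 2.2 × 10^5/well one day before. Complexes of test peptide with Cy5-labelled luciferase plasmid were formed in 10 mM phosphate buffer pH 7.0, added with inhibitor at non-toxic working levels, and incubated 3 h at 37°C. Cells were washed, trypsinised and read by flow cytometry (mean fluorescence, 10 000 gated cells), relative to vehicle (DMSO or water) = 100%.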"}, "MCEC [2]": {"tested_on": "MCEC", "assay": "Inhibitor studies: luciferase gene expression mediated by F complexes", "assay_type": "cell-based, mouse"}}}
{"smiles": "Cn1cc(CC(N)C(=O)O)c2ccccc21", "note": "(racemic) [1-MT, 1-methyl-DL-tryptophan]", "values": [{"measurement": "effect on the inhibition of T-cell proliferation by IDO-transfected MCEC", "setting": "CD4+ T-cells", "value": "reversed"}]}
{"smiles": "CCN(c1nc(N)c(C(=O)NC(=N)N)nc1Cl)C(C)C", "note": "[EIPA, 5-(N-ethyl-N-isopropyl)amiloride]", "values": [{"measurement": "inhibition at 25 µg/mL", "setting": "MCEC [1]", "value": 32.9, "unit": "%"}]}
{"smiles": "CCCCC[C@@H](O)[C@H]1C(=O)O[C@H](C)[C@@H](O)/C=C/C=C/C=C/C=C/C=C(\\C)[C@@H](O)C[C@H](O)C[C@H](O)C[C@H](O)C[C@H](O)C[C@H](O)C[C@@H]1O", "note": "[Filipin, filipin III]", "values": [{"measurement": "inhibition at 1 µg/mL", "setting": "MCEC [1]", "value": 48.6, "unit": "%"}]}
{"smiles": "C=C1[C@@H](C)[C@H]2[C@H](Cc3ccccc3)NC(=O)[C@]23[C@H](OC(C)=O)/C=C/[C@@](C)(O)C(=O)[C@@H](C)C/C=C/[C@H]3[C@@H]1O", "note": "[cytochalasin, cytochalasin D]", "values": [{"measurement": "inhibition at 5 µg/mL", "setting": "MCEC [1]", "value": 58.5, "unit": "%"}]}
{"smiles": "O=C(N/N=C/c1ccc(O)c(O)c1)c1cc2ccccc2cc1O", "note": "[dynasore]", "values": [{"measurement": "toxicity during the longer incubation period used for gene expression assays", "setting": "MCEC [2]; dynasore 6.8 µg/ml, MCEC", "value": "pronounced toxicity"}, {"measurement": "inhibition at 6.8 µg/mL", "setting": "MCEC [1]", "value": 64.7, "unit": "%"}]}
{"smiles": "COC(=O)Nc1nc2ccc(C(=O)c3cccs3)cc2[nH]1", "note": "[nocodazole]", "values": [{"measurement": "increase of gene expression mediated by F complexes", "setting": "MCEC [2]; nocodazole 4.5 µg/ml, N/P 20, luciferase 72 h later, relative to vehicle control", "value": 2.35, "unit": "times"}, {"measurement": "inhibition at 4.5 µg/mL", "setting": "MCEC [1]", "value": 58.2, "unit": "%"}]}
